Active and inactive are the calls of the source.
Experiments:
Details in all cases: C57Bl/6
[1] = tested on: Mus musculus; assay: Antiinflammatory activity against trinitrobenzenesulfonic acid-induced colitis in human PXR expressing transgenic C57/BL6 mouse assessed as decrease in presence of indurations in colon at 10 mg/kg, po qd administered 3 days before TNBS challenge measured after 7 days; format: functional, organism-based; parameters: dose 10 mg/kg
Summary of the method: (§1)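 hPXR male mice were fasted 16 h and given TNBS intrarectally (0.5 mg/mouse in 50% ethanol). Oral 10 mg/kg once daily (DMSO stock diluted in 1% methylcellulose) began 3 days before TNBS; vehicle controls received 1% methylcellulose. Four days after TNBS, colon macroscopic appearance was graded blind for induration, edema, thickness and mucosal hemorrhage. n = 6–7.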

[2] = tested on: Mus musculus; assay: Antiinflammatory activity against trinitrobenzenesulfonic acid-induced colitis in human PXR expressing transgenic C57/BL6 mouse assessed as decrease in edema of colon at 10 mg/kg, po qd administered 3 days before TNBS challenge measured after 7 days; format: functional, organism-based; parameters: dose 10 mg/kg; summary of the method: as §1
[3] = tested on: Mus musculus; assay: Antiinflammatory activity against trinitrobenzenesulfonic acid-induced colitis in human PXR expressing transgenic C57/BL6 mouse assessed as decrease in evidence of mucosal hemorrhage damage at 10 mg/kg, po qd administered 3 days before TNBS challenge measured after 7 days; format: functional, organism-based; parameters: dose 10 mg/kg; summary of the method: as §1
[4] = tested on: Mus musculus; assay: Antiinflammatory activity against trinitrobenzenesulfonic acid-induced colitis in human PXR expressing transgenic C57/BL6 mouse assessed as induction of CYP3A11 mRNA expression in colon at 10 mg/kg, po qd after 5 days by quantitative RT-PCR; format: functional, organism-based; parameters: dose 10 mg/kg
Summary of the method: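 Cyp3A11 mRNA in colon of TNBS-colitic hPXR mice was measured by SYBR Green qPCR (50 ng template, 0.2 μM primers). Cycling was 95 °C for 2 min, then 40 cycles of 95/55/72 °C, with each reaction run in triplicate. Expression was calculated by ΔΔCT against GAPDH relative to untreated control. Mean ± SE, 5 mice/group.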

[5] = tested on: Mus musculus; assay: Antiinflammatory activity against trinitrobenzenesulfonic acid-induced colitis in human PXR expressing transgenic C57/BL6 mouse assessed as decrease in thickness of colon at 10 mg/kg, po qd administered 3 days before TNBS challenge measured after 7 days; format: functional, organism-based; parameters: dose 10 mg/kg; summary of the method: as §1
[6] = tested on: Mus musculus; assay: Antiinflammatory activity against trinitrobenzenesulfonic acid-induced colitis in human PXR expressing transgenic C57/BL6 mouse assessed as decrease in vascular density in colon at 10 mg/kg, ip administered on day 1 after TNBS challenge measured after 5 days by microscopically
[7] = tested on: Mus musculus; assay: Antiinflammatory activity against trinitrobenzenesulfonic acid-induced colitis in human PXR expressing transgenic C57/BL6 mouse assessed as decrease in presence of indurations in colon at 10 mg/kg, ip administered on day 1 after TNBS challenge measured after 5 days; format: functional, organism-based; parameters: dose 10 mg/kg
Summary of the method: (§2)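 Therapeutic protocol in male hPXR mice. Colitis was induced with intrarectal TNBS 0.5 mg/mouse in 50% ethanol after a 16 h fast and light ketamine/xylazine anaesthesia. Drug at 10 mg/kg was given once daily from day 1 after TNBS. Mice were sacrificed 5 days after TNBS; n = 4–6 per group.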

[8] = tested on: Mus musculus; assay: Antiinflammatory activity against trinitrobenzenesulfonic acid-induced colitis in human PXR expressing transgenic C57/BL6 mouse assessed as decrease in occurrence of diarrhea at 10 mg/kg, ip qd administered 3 days before TNBS challenge measured after 7 days; format: functional, organism-based; parameters: dose 10 mg/kg
Summary of the method: (§3)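 Male hPXR mice (human PXR on mouse PXR-null background). Fasted 16 h and lightly anaesthetised with ketamine/xylazine, then given TNBS 0.5 mg/mouse in 50% ethanol intrarectally in 150 μL. Drug was dissolved in DMSO, diluted in 1% methylcellulose and given i.p. once daily for 3 days before TNBS. Vehicle controls received methylcellulose. Mice were sacrificed 4 days after TNBS; n = 6–7 per group.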

[9] = tested on: Mus musculus; assay: Antiinflammatory activity against trinitrobenzenesulfonic acid-induced colitis in human PXR expressing transgenic C57/BL6 mouse assessed as decrease in thickening of colon wall at 10 mg/kg, ip administered on day 1 after TNBS challenge measured after 5 days by microscopically; format: functional, organism-based; parameters: dose 10 mg/kg; summary of the method: as §2
[10] = tested on: Mus musculus; assay: Antiinflammatory activity against trinitrobenzenesulfonic acid-induced colitis in human PXR expressing transgenic C57/BL6 mouse assessed as decrease in evidence of mucosal hemorrhage in colon at 10 mg/kg, ip administered on day 1 after TNBS challenge measured after 5 days; format: functional, organism-based; parameters: dose 10 mg/kg; summary of the method: as §2
[11] = tested on: Mus musculus; assay: Antiinflammatory activity against trinitrobenzenesulfonic acid-induced colitis in human PXR expressing transgenic C57/BL6 mouse assessed as decrease in INF-gamma protein level in colon at 10 mg/kg, ip qd after 5 days; format: functional, organism-based; parameters: dose 10 mg/kg
[12] = tested on: Mus musculus; assay: Antiinflammatory activity against trinitrobenzenesulfonic acid-induced colitis in human PXR expressing transgenic C57/BL6 mouse assessed as decrease in weight loss at 10 mg/kg, ip administered on day 1 after TNBS challenge measured after 5 days; format: functional, organism-based; parameters: dose 10 mg/kg; summary of the method: as §2
[13] = tested on: Mus musculus; assay: Antiinflammatory activity against trinitrobenzenesulfonic acid-induced colitis in human PXR expressing transgenic C57/BL6 mouse assessed as decrease in occurrence of diarrhea at 10 mg/kg, ip administered on day 1 after TNBS challenge measured after 5 days; format: functional, organism-based; parameters: dose 10 mg/kg; summary of the method: as §2
[14] = tested on: Mus musculus; assay: Antiinflammatory activity against trinitrobenzenesulfonic acid-induced colitis in human PXR expressing transgenic C57/BL6 mouse assessed as decrease in appearance of submucosal edema in colon at 10 mg/kg, ip qd administered 3 days before TNBS challenge measured after 7 days by haematoxylin/eosin staining; format: functional, organism-based; parameters: dose 10 mg/kg; summary of the method: as §3

Measured: Activity

CO[C@H]1/C=C/O[C@@]2(C)Oc3c(C)c(O)c4c(O)c(c5c(nc6cc(C)ccn65)c4c3C2=O)NC(=O)/C(C)=C\C=C\[C@H](C)[C@H](O)[C@@H](C)[C@@H](O)[C@@H](C)[C@H](OC(C)=O)[C@@H]1C [RIFAXIMIN]
active: [1] | [2] | [3] | [4] | [5]

C[C@H](CCCOS(=O)(=O)O)[C@H]1CC[C@H]2[C@@H]3CC[C@H]4C[C@H](OS(=O)(=O)O)[C@@H](OS(=O)(=O)O)C[C@]4(C)[C@H]3CC[C@]12C [SOLOMONSTEROL A]
not listed: [1] | [2] | [3] | [4] | [5]
active: all other assays above
